Data: ChEMBL document CHEMBL3758168, “Hybrid triazoles: Design and synthesis as potential dual inhibitor of growth and efflux inhibition in tuberculosis” (Eur J Med Chem, 2016)
In brackets after ≈: the same amount, converted by molar mass.

Tests used:
[1] = system: Mycolicibacterium smegmatis; experiment: Anti-tubercular activity against Mycobacterium smegmatis MC2 155 ATCC 700084 after 3 days by microdilution method; type: functional; details: MC2 155 ATCC 700084, 72 h
Procedure, shortened: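 M. smegmatis mc2155 grown in MB7H9 + 10% OADC at 37 °C with shaking to OD600 0.8. Inoculum set to 0.5 McFarland, diluted 1:100, and mixed 1:1 with two-fold serial dilutions in MB7H9. Plates incubated 3 days at 37 °C with growth and sterility controls. MIC taken as the lowest concentration with no visible growth.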

[2] = Cytotoxicity against human MDM assessed as cell viability after 3 days by Alamar blue dye-based fluorocytometric analysis relative to control; details: 72 h
[3] = system: Mycobacterium tuberculosis; experiment: Anti-tubercular activity against Mycobacterium tuberculosis H37Rv ATCC 27294T after 7 days by mircodilution method; type: functional; details: 168 h
Procedure, shortened: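 H37Rv grown static in MB7H9 + 10% OADC at 37 °C to OD600 0.8, then diluted to about 10^5 cells/ml. Mixed 1:1 with two-fold serial dilutions in MB7H9/OADC and incubated 7 days at 37 °C. MTT added to final 2.5% and plates incubated overnight. MIC is the lowest concentration with no colour change. Run in triplicate.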

SMILES | MIC [1] | IC50 [2] | MIC [3]
CCOC(=O)CC(=O)CSc1nnc(COc2ccccc2C2=NOC(c3ccc(Cl)cc3Cl)C2)n1NC(C)=O (stereo unspecified) | 512 µg/mL (≈ 844 µM) |  | 
CCSc1nnc(COc2ccccc2C2=NOC(c3ccc(Cl)cc3Cl)C2)n1NC(=O)CCl (stereo unspecified) | 512 µg/mL (≈ 947 µM) |  | 
CSc1nnc(COc2ccccc2C2=NOC(c3ccc(Cl)cc3Cl)C2)n1NC(=O)CCl (stereo unspecified) | 32 µg/mL (≈ 60.7 µM) | 2.7 µg/mL (≈ 5.12 µM) | 
C/C=C/Sc1nnc(COc2ccccc2C2=NOC(c3ccc(Cl)cc3Cl)C2)n1NC(=O)CCl (stereo unspecified) | > 512 µg/mL |  | 
C/C=C/Sc1nnc(COc2ccccc2C2=NOC(c3ccc(Cl)cc3Cl)C2)n1NC(C)=O (stereo unspecified) | 512 µg/mL (≈ 988 µM) |  | 
CCCCSc1nnc(COc2ccccc2C2=NOC(c3ccc(Cl)cc3Cl)C2)n1NC(=O)c1ccccc1 (stereo unspecified) | 64 µg/mL (≈ 107 µM) | 2.5 µg/mL (≈ 4.19 µM) | 
C/C=C/Sc1nnc(COc2ccccc2C2=NOC(c3ccc(Cl)cc3Cl)C2)n1NC(=O)c1ccccc1 (stereo unspecified) | 128 µg/mL (≈ 221 µM) |  | 
Nn1c(S)nnc1COc1ccccc1C1=NOC(c2ccc(Cl)cc2Cl)C1 (stereo unspecified) | 2 µg/mL (≈ 4.58 µM) | 87.3 µg/mL (≈ 200 µM) | 
CC(=O)Nn1c(COc2ccccc2C2=NOC(c3ccc(Cl)cc3Cl)C2)nnc1SCC(C)C (stereo unspecified) | > 256 µg/mL |  | 
O=C(CCl)Nn1c(S)nnc1COc1ccccc1C1=NOC(c2ccc(Cl)cc2Cl)C1 (stereo unspecified) | 16 µg/mL (≈ 31.2 µM) | 3.2 µg/mL (≈ 6.24 µM) | 
CCSc1nnc(COc2ccccc2C2=NOC(c3ccc(Cl)cc3Cl)C2)n1NC(=O)c1ccccc1 (stereo unspecified) | 4 µg/mL (≈ 7.04 µM) | 1.8 µg/mL (≈ 3.17 µM) | 
CCOC(=O)CSc1nnc(COc2ccccc2C2=NOC(c3ccc(Cl)cc3Cl)C2)n1NC(=O)c1ccccc1 (stereo unspecified) | 64 µg/mL (≈ 102 µM) |  | 
CSc1nnc(COc2ccccc2C2=NOC(c3ccc(Cl)cc3Cl)C2)n1NC(C)=O (stereo unspecified) | 32 µg/mL (≈ 65 µM) | 2.7 µg/mL (≈ 5.48 µM) | 
CC(C)CSc1nnc(COc2ccccc2C2=NOC(c3ccc(Cl)cc3Cl)C2)n1NC(=O)CCl (stereo unspecified) | 1020 µg/mL (≈ 1800 µM) |  | 
CCCCSc1nnc(COc2ccccc2C2=NOC(c3ccc(Cl)cc3Cl)C2)n1NC(C)=O (stereo unspecified) | 32 µg/mL (≈ 59.9 µM) | 2.6 µg/mL (≈ 4.86 µM) | 
CCCCSc1nnc(COc2ccccc2C2=NOC(c3ccc(Cl)cc3Cl)C2)n1NC(=O)CCl (stereo unspecified) | 32 µg/mL (≈ 56.2 µM) | 2.8 µg/mL (≈ 4.92 µM) | 
CC(=O)Nn1c(S)nnc1COc1ccccc1C1=NOC(c2ccc(Cl)cc2Cl)C1 (stereo unspecified) | 8 µg/mL (≈ 16.7 µM) | 1.3 µg/mL (≈ 2.72 µM) | 
CCOC(=O)CSc1nnc(COc2ccccc2C2=NOC(c3ccc(Cl)cc3Cl)C2)n1NC(C)=O (stereo unspecified) | > 64 µg/mL |  | 

SMILES | MIC [1] | IC50 [2] | MIC [3]
CSc1nnc(COc2ccccc2C2=NOC(c3ccc(Cl)cc3Cl)C2)n1NC(=O)c1ccccc1 (stereo unspecified) | 32 µg/mL (≈ 57.7 µM) | 2.2 µg/mL (≈ 3.97 µM) | 
C=CCSc1nnc(COc2ccccc2C2=NOC(c3ccc(Cl)cc3Cl)C2)n1NC(=O)CCl (stereo unspecified) | 256 µg/mL (≈ 463 µM) |  | 
O=C(CCl)Nn1c(COc2ccccc2C2=NOC(c3ccc(Cl)cc3Cl)C2)nnc1Sc1ccccc1 (stereo unspecified) | 128 µg/mL (≈ 217 µM) |  | 
C=CCSc1nnc(COc2ccccc2C2=NOC(c3ccc(Cl)cc3Cl)C2)n1NC(=O)c1ccccc1 (stereo unspecified) | 128 µg/mL (≈ 221 µM) |  | 
CC(=O)Nn1c(COc2ccccc2C2=NOC(c3ccc(Cl)cc3Cl)C2)nnc1Sc1ccccc1 (stereo unspecified) | > 512 µg/mL |  | 
C=CCSc1nnc(COc2ccccc2C2=NOC(c3ccc(Cl)cc3Cl)C2)n1NC(C)=O (stereo unspecified) | 256 µg/mL (≈ 494 µM) |  | 
O=C(Nn1c(S)nnc1COc1ccccc1C1=NOC(c2ccc(Cl)cc2Cl)C1)c1ccccc1 (stereo unspecified) | 32 µg/mL (≈ 59.2 µM) | 1.7 µg/mL (≈ 3.15 µM) | 
CCOC(=O)CC(=O)CSc1nnc(COc2ccccc2C2=NOC(c3ccc(Cl)cc3Cl)C2)n1NC(=O)CCl (stereo unspecified) | 128 µg/mL (≈ 200 µM) |  | 
CCOC(=O)CSc1nnc(COc2ccccc2C2=NOC(c3ccc(Cl)cc3Cl)C2)n1NC(=O)CCl (stereo unspecified) | 128 µg/mL (≈ 214 µM) |  | 
CCOC(=O)CC(=O)CSc1nnc(COc2ccccc2C2=NOC(c3ccc(Cl)cc3Cl)C2)n1NC(=O)c1ccccc1 (stereo unspecified) | 512 µg/mL (≈ 766 µM) |  | 
O=C(Nn1c(COc2ccccc2C2=NOC(c3ccc(Cl)cc3Cl)C2)nnc1Sc1ccccc1)c1ccccc1 (stereo unspecified) | 256 µg/mL (≈ 415 µM) |  | 
CC(C)CSc1nnc(COc2ccccc2C2=NOC(c3ccc(Cl)cc3Cl)C2)n1NC(=O)c1ccccc1 (stereo unspecified) | 512 µg/mL (≈ 858 µM) |  | 
NCC[C@H](O)C(=O)N[C@@H]1C[C@H](N)[C@@H](O[C@H]2O[C@H](CN)[C@@H](O)[C@H](O)[C@H]2O)[C@H](O)[C@H]1O[C@H]1O[C@H](CO)[C@@H](O)[C@H](N)[C@H]1O [AMIKACIN] |  |  | 2 µg/mL (≈ 3.42 µM)
CC[n+]1c(-c2ccccc2)c2cc(N)ccc2c2ccc(N)cc21.[Br-] [HOMIDIUM BROMIDE] |  |  | 12.5 µg/mL
NNC(=O)c1ccncc1 [ISONIAZID] |  |  | 0.1 µg/mL (≈ 0.729 µM)
CC1COc2c(N3CCN(C)CC3)c(F)cc3c(=O)c(C(=O)O)cn1c23 (stereo unspecified) [OFLOXACIN] |  |  | 2 µg/mL (≈ 5.53 µM)
CO[C@H]1/C=C/O[C@@]2(C)Oc3c(C)c(O)c4c(O)c(c(/C=N/N5CCN(C)CC5)c(O)c4c3C2=O)NC(=O)/C(C)=C\C=C\[C@H](C)[C@H](O)[C@@H](C)[C@@H](O)[C@@H](C)[C@H](OC(C)=O)[C@@H]1C [RIFAMPIN] |  |  | 1 µg/mL (≈ 1.22 µM)
